For series [1], the system named is Mus musculus. Nature of the series: In vivo inhibition of AKT phosphorylation in tumor of BALB/C nude mouse xenografted with human PC9 cells at 15 to 30 mg/kg, ip qd administered for 19 days by immunoblot method. It is filed as functional, organism-based.
For series [2], the system named is Mus musculus. The series can be described thus: In vivo inhibition of EGFR phosphorylation in tumor of BALB/C nude mouse xenografted with human PC9 cells at 15 to 30 mg/kg, ip qd administered for 19 days by immunoblot method. It is filed as functional, organism-based.
Series [3] has as its system NCI-H3255. The series can be described thus: Induction of apoptosis in human H3255 cells assessed as necrotic cells at 1000 nM after 48 hrs by Annexin V-FITC/PI staining based flow cytometry (reference value: 7.06%). It is filed as functional.
The subject of series [4] is A-431. The series can be described thus: Induction of apoptosis in human A431 cells assessed as late apoptotic cells at 1000 nM after 48 hrs by Annexin V-FITC/PI staining based flow cytometry (reference value: 2.11%). The format is functional.
In series [5] the test system is NCI-H1975. The series can be described thus: Cell cycle arrest in human NCI-H1975 cells assessed as accumulation at G2/M phase at 100 to 500 nM after 24 hrs by propidium iodide staining based flow cytometry. The format is functional. An outline of the steps: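 NCI-H1975 cells (2×10^5) seeded in 6-well plates overnight, then treated 24 h at 50, 100, 250 or 500 nM; 1‰ DMSO medium as control. Cells harvested, washed in cold PBS, fixed in 70% cold ethanol at −20 °C overnight, stained with PI/RNase buffer and analysed by flow cytometry. n=3.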
In general terms: A flow cytometer gives signals particle by particle.

Series [6] relates to HCC827. The series can be described thus: Induction of apoptosis in human HCC827 cells assessed as late apoptotic cells at 250 nM after 48 hrs by Annexin V-FITC/PI staining based flow cytometry (reference value: 1.15%). The format is functional.
In series [7] the test system is NCI-H3255. The series can be described thus: Induction of apoptosis in human H3255 cells assessed as late apoptotic cells at 1000 nM after 48 hrs by Annexin V-FITC/PI staining based flow cytometry (reference value: 1.77%). The format is functional.
In series [8] the test system is NCI-H3255. Nature of the series: Induction of apoptosis in human H3255 cells assessed as viable cells after 48 hrs by Annexin V-FITC/PI staining based flow cytometry. It is filed as functional, cell-based.
Series [9] in a line: Half life in Sprague-Dawley rat at 30 mg/kg, po by UPLC-MS/MS analysis. It is filed as ADME, organism-based. To be noted: in vivo. The gist of the method: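 Four female and four male Sprague-Dawley rats, 200-220 g, fasted 12 h, then given a single oral dose of 30 mg/kg as a 0.5% CMC-Na suspension. Blood sampled at 0.083, 0.25, 0.5, 1, 2, 4, 8 and 24 h, plasma separated by centrifugation at 4000 r/min for 10 min, and analysed by UPLC–MS/MS. Parameters reported as mean ± SD, n=6.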

Series [10] relates to NCI-H3255. The series can be described thus: Induction of apoptosis in human H3255 cells assessed as viable cells at 500 nM after 48 hrs by Annexin V-FITC/PI staining based flow cytometry (reference value: 87.9%). It is filed as functional. The note with it: NCI-H3255, 48 h, read-out: Activity.
The test system of series [11] is NCI-H3255. Nature of the series: Induction of apoptosis in human H3255 cells assessed as necrotic cells at 500 nM after 48 hrs by Annexin V-FITC/PI staining based flow cytometry (reference value: 7.06%). The format is functional.
Series [12] concerns HCC827. The series can be described thus: Induction of apoptosis in human HCC827 cells assessed as late apoptotic cells at 500 nM after 48 hrs by Annexin V-FITC/PI staining based flow cytometry (reference value: 1.15%). It is filed as functional.
Series [13] concerns the target T1, Epidermal growth factor receptor (Homo sapiens, UniProt P00533). Nature of the series: Inhibition of EGFR in human H1975 cells assessed as decrease in EGF-induced ERK1/2 phosphorylation by Western blot method. The format is cell-based. The gist of the method: (§1)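 Cell lysates prepared in protein lysis buffer and cleared at 12,000 g for 10 min at 4 °C. 50 μg protein per lane was run on a gel, transferred to PVDF and immunoblotted, with GAPDH as the loading control.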

The test system of series [14] is Mus musculus. The series can be described thus: Toxicity in BALB/C nude mouse xenografted with human PC9 cells at 15 to 30 mg/kg, ip qd administered for 19 days measured for 23 days. The format is organism-based. To be noted: in vivo, 552 h. An outline of the steps:
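Six-week-old BALB/C-nu mice were injected subcutaneously in the right flank with about 2×10^6 PC-9 cells. At a tumour size of ~0.2-0.4 cm³ they were randomised, 5 mice/group. Drug was given in DMSO:Span-80:ddH₂O 2:1:50, ip, daily at 15 or 30 mg/kg for 19 days; vehicle group included. Tumour volume = (W²×L)/2.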

Series [15] has as its target T1, Epidermal growth factor receptor. Nature of the series: Inhibition of EGFR in human A431 cells assessed as decrease in EGF-induced ERK1/2 phosphorylation by Western blot method. It is filed as cell-based. The gist of the method:
as §1

Series [16] concerns A-431. The series can be described thus: Induction of apoptosis in human A431 cells assessed as necrotic cells at 250 nM after 48 hrs by Annexin V-FITC/PI staining based flow cytometry (reference value: 4.16%). The format is functional.
In series [17] the test system is HCC827. The series can be described thus: Induction of apoptosis in human HCC827 cells assessed as viable cells at 250 nM after 48 hrs by Annexin V-FITC/PI staining based flow cytometry (reference value: 94.6%). It is filed as functional. To be noted: HCC827, 48 h, read-out: Activity.
Series [18] has as its system PC-9. The series can be described thus: Antitumor activity against human PC9 cells xenografted in BALB/C nude mouse assessed as decrease in tumor volume at 15 to 30 mg/kg, ip qd administered for 19 days measured for 23 days. It is filed as functional, organism-based. The gist of the method:
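Six-week-old BALB/C-nu mice given 2×10^6 PC-9 cells subcutaneously in the right flank. At tumour size ~0.2-0.4 cm³, randomised, 5 mice/group. Dosed ip daily for 19 days at 15 or 30 mg/kg, vehicle DMSO:Span-80:ddH₂O = 2:1:50; vehicle-treated control group. Tumour volume = (W²×L)/2. Tumours weighed.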
In general terms: A xenograft is tissue or cells of one species grown in another, often human tumour cells in immunodeficient mice.

Series [19] deals with Mus musculus. The series can be described thus: In vivo inhibition of ERK1/2 phosphorylation in tumor of BALB/C nude mouse xenografted with human PC9 cells at 15 to 30 mg/kg, ip qd administered for 19 days by immunoblot method. The format is functional, organism-based.
The subject of series [20] is NCI-H3255. Nature of the series: Induction of apoptosis in human H3255 cells assessed as necrotic cells at 250 nM after 48 hrs by Annexin V-FITC/PI staining based flow cytometry (reference value: 7.06%). It is filed as functional.
Series [21] has as its system Rattus norvegicus. The series can be described thus: Volume of distribution in Sprague-Dawley rat at 30 mg/kg, po by UPLC-MS/MS analysis. The note with it: in vivo. It is filed as ADME, organism-based. An outline of the steps:
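Sprague-Dawley rats (four female, four male; 200-220 g) were fasted 12 h and given a single oral 30 mg/kg dose as a 0.5% CMC-Na suspension. Blood was drawn at 0.083, 0.25, 0.5, 1, 2, 4, 8 and 24 h and centrifuged at 4000 r/min for 10 min. Samples were quantified by UPLC–MS/MS; parameters are reported for n=6.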

Series [22] deals with NCI-H3255. The series can be described thus: Induction of apoptosis in human H3255 cells assessed as late apoptotic cells at 250 nM after 48 hrs by Annexin V-FITC/PI staining based flow cytometry (reference value: 1.77%). The format is functional.
Series [23] concerns the target T1, Epidermal growth factor receptor. The series can be described thus: Inhibition of EGFR in human H3255 cells assessed as decrease in EGF-induced AKT phosphorylation by Western blot method. The format is cell-based. The gist of the method: as §1
Background: Immunoblotting shows a protein as a band on a membrane.

SMILES strings stand for the structures. The source made the active and inactive calls. The calls are words filed in the database; no cut-off is given here.

Broadly, the half-life is the time in which the quantity being followed falls by half. Higher therefore signals slow decline.

T1 sequence (P00533 whole entry): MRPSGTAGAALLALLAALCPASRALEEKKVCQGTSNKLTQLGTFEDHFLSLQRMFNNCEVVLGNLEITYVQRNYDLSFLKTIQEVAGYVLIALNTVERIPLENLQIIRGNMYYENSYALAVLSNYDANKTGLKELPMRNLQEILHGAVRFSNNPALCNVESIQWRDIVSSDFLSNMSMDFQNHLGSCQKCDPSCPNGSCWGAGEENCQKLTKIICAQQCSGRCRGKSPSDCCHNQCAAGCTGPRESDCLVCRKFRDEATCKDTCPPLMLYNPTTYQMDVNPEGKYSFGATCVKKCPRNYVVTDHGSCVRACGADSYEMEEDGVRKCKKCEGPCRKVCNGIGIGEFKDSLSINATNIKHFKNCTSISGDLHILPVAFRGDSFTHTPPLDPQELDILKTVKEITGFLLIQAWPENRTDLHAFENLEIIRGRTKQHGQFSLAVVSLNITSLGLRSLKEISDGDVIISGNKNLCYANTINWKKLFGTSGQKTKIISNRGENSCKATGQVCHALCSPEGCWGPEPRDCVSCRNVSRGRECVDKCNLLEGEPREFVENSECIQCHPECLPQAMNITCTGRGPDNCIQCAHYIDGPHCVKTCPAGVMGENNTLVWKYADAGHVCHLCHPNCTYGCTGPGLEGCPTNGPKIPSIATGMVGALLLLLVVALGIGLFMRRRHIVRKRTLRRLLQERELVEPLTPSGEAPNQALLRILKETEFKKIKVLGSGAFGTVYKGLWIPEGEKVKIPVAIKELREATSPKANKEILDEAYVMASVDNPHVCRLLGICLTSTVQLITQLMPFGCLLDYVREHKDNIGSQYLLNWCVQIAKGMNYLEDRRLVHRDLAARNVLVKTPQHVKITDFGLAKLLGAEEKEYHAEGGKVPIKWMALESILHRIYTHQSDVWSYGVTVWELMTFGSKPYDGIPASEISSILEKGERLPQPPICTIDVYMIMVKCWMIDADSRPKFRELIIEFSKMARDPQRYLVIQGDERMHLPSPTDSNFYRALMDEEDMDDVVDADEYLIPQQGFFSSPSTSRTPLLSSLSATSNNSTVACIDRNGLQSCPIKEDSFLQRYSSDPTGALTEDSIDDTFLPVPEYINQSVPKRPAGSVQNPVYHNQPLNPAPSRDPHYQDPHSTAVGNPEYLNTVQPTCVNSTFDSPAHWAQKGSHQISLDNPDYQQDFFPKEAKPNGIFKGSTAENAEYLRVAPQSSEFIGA

Turning to `COc1cccc(Nc2cc(Nc3cc(OC)ccc3OC)ncn2)c1`, the inhibition entry in series [1], in series [2] and in series [19] was “Active” in each case. Besides, the Activity in series [3] was 6.35%; in [4], 13%; in series [6] it was 10.2%; in [7], 10.6%; in [8], “Dose-dependent effect”; in [11] it was 4.88%. For the same compound, the Activity in [12] is recorded as 7.72%; in [14], “Non-Toxic”; in series [16], 3.41%; in [20] it was 4.27%; in series [22], 3.24%. Moreover, the result in [5] and in series [18] was Active. This compound had a half-life in series [9] of 4.17 h. Further, in series [10], the viability at 0.5 µM turned out to be 78.2%. For the same compound, the inhibition entry in series [13], in [15] and in series [23] was “Dose-dependent effect” each time. Also, the viability at 0.25 µM in [17] was found to be 61.9%. The Vd in series [21] was 0.03 L/kg.

Source of the values: ChEMBL document CHEMBL4265907, “Design, synthesis and pharmacological evaluation of N4,N6-disubstituted pyrimidine-4,6-diamine derivatives as potent EGFR inhibitors in non-small cell lung cancer” (Eur J Med Chem, 2018).
